Data on 13 compounds can be found in article PMC9527016 (Toxicology letters, 2020).

Data set [1] deals with lysine peptide Ac-RFAAKAA-COOH. As to the kind of experiment: Lysine peptide depletion, RapidFire-MS/MS DPRA. The data set is classed as biochemical. The method, boiled down:
(§1)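 Lysine peptide (Ac-RFAAKAA-COOH) and alanine internal-standard peptide are mixed, each at 0.5 mM final, in acetate ammonia buffer pH 10.2. Test compound in DMSO […] is added in a 384-well plate and incubated 24 h at room temperature. The range is 12 μM–50 mM or 25 μM–100 mM. Samples are diluted to 0.05 μM, then analysed by C4 SPE with triple-quadrupole MRM. Peptide area is normalised to DMSO wells.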

Data set [2] has as its system cysteine peptide Ac-RFAACAA-COOH. As to the kind of experiment: Cysteine peptide depletion, RapidFire-MS/MS DPRA. The data set is classed as biochemical. To be noted: for Detection as sensitizer in the cysteine peptide depletion assay: threshold defined by OECD test guideline 442C.
Data set [3] relates to alanine peptide Ac-RFAAAAA-COOH. The data set is described as follows: Alanine peptide. Format: biochemical. The essentials:
as §1

The test system is the same in data set [4]. The data set is described as follows: Alanine peptide signal, HPLC-TOF-MS. Format: biochemical. The method, boiled down:
(§2)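 Peptide mixtures are separated on a C18 column (2.1×150 mm, 1.7 μm) at 60 °C and 0.4 mL/min. Mobile phases are water and acetonitrile with 0.1% formic acid, run over a 22 min gradient. Detection is by positive-mode ESI-TOF MS over m/z 150–1700. Seven concentrations of test compound are tested. Integrated lysine or alanine peptide area is normalised to the DMSO control.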

The subject of data set [5] is lysine peptide Ac-RFAAKAA-COOH. The data set is described as follows: Lysine peptide depletion, HPLC-TOF-MS. Format: biochemical. The method, boiled down: as §2
Data set [6] has as its system cysteine peptide Ac-RFAACAA-COOH. The data set is described as follows: Confirmation of chemical-cysteine peptide adduct by HPLC-TOF-MS. Format: biochemical. To be noted: HPLC-TOF-MS after 24 h incubation; Figure 6. The method, boiled down: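 Cysteine peptide (Ac-RFAACAA-COOH) is mixed with alanine peptide and incubated with test compound for 24 h. The mixture is run by C18 LC (60 °C, 0.4 mL/min, 22 min water/acetonitrile 0.1% formic acid gradient) with positive-mode ESI-TOF MS over m/z 150–1700. Total ion chromatograms are recorded, and mass spectra of selected peaks are inspected for adduct or peptide dimer masses.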

A short description of data set [7]: Precipitation in lysine peptide buffer. Format: physicochemical. To be noted: 100 mM added into the lysine peptide buffer.
For another data set, the system named is lysine peptide. To be noted: cited from earlier work.

Where only a bound is given, the exact number is not on record here.

In the case of `C=CC(=O)OCC` [Ethyl acrylate], the “Depletion of the lysine peptide at the highest tested concentrations” value in data set [1] is “more than 50%”. For the same compound, in data set [2], the “Detection as sensitizer in the cysteine peptide depletion assay” value (shortened to “Detection as sensitizer”) is “not detected”.
For `O=CCCCC=O` [Glutaraldehyde], the “Alanine peptide signal vs concentration, RapidFire-MS/MS” value in data set [3] (Figure 5D) is listed as “decreased in a concentration-dependent manner”. Moreover, the “Alanine peptide signal vs concentration, HPLC-TOF-MS” value in data set [4] (Figure 5D) is on record as “decreased in a concentration-dependent manner”. Moreover, in data set [1], the “Depletion of the lysine peptide at the highest tested concentrations” value is on record as “more than 50%”. The “Lysine peptide signal vs concentration, RapidFire-MS/MS” value in data set [1] (lysine peptide area only, Figure 5E) is given as “decreased in a concentration-dependent manner”. In data set [5] (Figure 5E), the “Lysine peptide signal vs concentration, HPLC-TOF-MS” value is listed as “decreased in a concentration-dependent manner”.
Turning to `O=C/C=C/c1ccccc1` [Cinnamic aldehyde], in data set [3] (high concentrations (above 1 mM), area normalized to DMSO, Figure 5A), the “Decrease in alanine peptide signal (depletion), RapidFire-MS/MS” value was over 60%. The “Adduct formation with cysteine peptide” value in data set [6] was “formed adduct peak with cysteine peptide”. Further, the “Alanine peptide signal, HPLC-TOF-MS” value in data set [4] (7-point concentration range, Figure 5A) was “no changes were observed”. Besides, in data set [5] (at 100 mM, Figure 5B), the “Lysine peptide signal, HPLC-TOF-MS” value is reported as “slight decrease”.
Regarding `C=C(C)C(=O)OCC(C)O` (stereo not shown) [2-Propenoic acid, 2-methyl-, monoester with 1,2-propanedio], in data set [2], the “Detection as sensitizer” value is recorded as “not detected”.
Take `C=C(C)C(=O)OCCOC(=O)C(=C)C` [Ethylene glycol dimethacrylate]: the “Adduct formation with cysteine peptide” value in data set [6] is “formed adduct peak with cysteine peptide”.
With `CCCOC(=O)c1cc(O)c(O)c(O)c1` [Propyl gallate], the “Depletion of the lysine peptide at the highest tested concentrations” value in data set [1] is listed as “more than 50%”.
Consider `CCCCCCCCCCCCCCCC(=O)Cl` [Palmitoyl chloride], for which the “Precipitation on addition to lysine peptide buffer” value in data set [7] was “immediate precipitation”. For the same compound, the “Lysine peptide depletion (literature)” value in the data set on lysine peptide (ref No, O.T., 2015) is “almost completely depleted lysine peptide”. For the same compound, in data set [2], the “Detection as sensitizer” value is given as “not detected”.
For the compound `O=CCc1ccccc1` [Phenylacetaldehyde], in data set [2], the “Detection as sensitizer” value is reported as “not detected”.
`C=CC(=O)OCCO` [Hydroxyethyl acrylate]: the “Depletion of the lysine peptide at the highest tested concentrations” value in data set [1] is given as “more than 50%”.
In the case of `Oc1ccc(O)cc1` [Hydroquinone], the “Depletion of the lysine peptide” value in the data set with lysine peptide (at 0.5 mM, ref Gerberick et al., 2004) is listed as 83.3%. Further, in data set [1], the “Depletion of the lysine peptide at the highest tested concentrations” value is recorded as “more than 50%”.
In the case of `CCCCCC` [n-Hexane], in data set [2] (pH 7.5), the “Efficacy (% peptide depletion), cysteine peptide” value is reported as “Inactive” and the “IC50 (M), depletion of cysteine peptide” value is reported as “Inactive”.
Turning to `CCCCCCCCCCCCOC(=O)c1cc(O)c(O)c(O)c1` [Dodecyl gallate], the “Detection as sensitizer” value in data set [2] was “not detected”.
On the same count and under the same terms, next, `O=C(NCNC(=O)NC1C(=O)NC(=O)N1CO)NC1C(=O)NC(=O)N1CO` (stereo not shown) [Imidazolidinyl urea]: “not detected”.
